These results are taken from publication PMC7617399 (Nature microbiology, 2016).

Like-named read-outs stand apart in the source and are kept apart here. Some results are limits rather than exact numbers.

The target in series [1] is purified recombinant UAP56 (GST-UAP56) (Homo sapiens, UniProt Q13838). In words: UAP56 ATPase assay. The format is biochemical. Put shortly: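 2.5 μM GST-UAP56 (E. coli BL-21, glutathione-eluted, buffer-exchanged) with 50 μM yeast tRNA, 35 μM ATP, 2 mM MgCl2, 50 mM KCl, 50 mM Tris/HCl pH 7.6. Screening at 100 μM final compound. IC50 series delivered in DMSO (1% of reaction). 37°C, 30 min, remaining ATP read by Kinase-Glo luminescence. Biological replicates.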
Sequence of purified recombinant UAP56 (GST-UAP56) (Q13838 whole entry): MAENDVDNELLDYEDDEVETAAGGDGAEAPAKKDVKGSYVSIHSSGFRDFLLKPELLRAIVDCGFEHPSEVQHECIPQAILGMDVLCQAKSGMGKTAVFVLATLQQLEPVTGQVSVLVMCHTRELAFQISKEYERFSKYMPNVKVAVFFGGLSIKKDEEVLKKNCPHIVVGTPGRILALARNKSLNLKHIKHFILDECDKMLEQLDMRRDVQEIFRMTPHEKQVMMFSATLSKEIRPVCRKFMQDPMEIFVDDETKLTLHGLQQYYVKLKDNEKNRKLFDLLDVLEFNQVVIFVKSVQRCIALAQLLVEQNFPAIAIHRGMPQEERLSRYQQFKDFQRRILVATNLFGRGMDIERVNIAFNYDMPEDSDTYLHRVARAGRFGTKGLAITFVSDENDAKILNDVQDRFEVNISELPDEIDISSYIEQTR

Series [2] in a line: MTS cell viability assay, TREx BCBL1-Rta. Format: cell-based, human. As to conditions: human, TREx BCBL1-Rta cells. Put shortly: (§1)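 MTS assay: TREx BCBL1-Rta plated at 1×10^6 cells/ml and treated at once with test compound in DMSO (0.1% of volume, also added to controls). Viability read at 24 and 72 h. Biological replicates.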
On the technique in general: Tetrazolium dyes change colour on reduction, which living cells bring about.

Series [3] deals with KSHV minor capsid protein (mCP) expression in TREx BCBL1-Rta cells. The experiment in a line: Viral late protein mCP expression. Format: cell-based. As to conditions: for EC50: read-out: EC50 24 h (μM) (mCP expression).
In series [4] the test system is KSHV viral load in TREx BCBL1-Rta cells. The experiment in a line: KSHV replication assay. The format is cell-based. The following applies: for EC50: read-out: EC50 72 h (μM) (Viral load).
The target of another series is ORF57-UAP56 interaction (Homo sapiens, UniProt Q13838). In words: Co-immunoprecipitation of ORF57 with UAP56. Format: cell-based, KSHV / human. The following applies: nucleotide added to HEK-293T lysates (1.25 mM or concentration series). Put shortly:
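1×10^6 HEK-293T transfected with 1 μg ORF57-GFP or GFP plasmid (Lipofectamine), lysed after 24 h on ice for 20 min in modified RIPA (50 mM Tris/HCl, 150 mM NaCl, 1% NP40-alternative, pH 7.6) plus RNase A. Lysate clarified, pre-cleared on protein A for 2 h at 4°C, pulled down on GFP-trap beads with ATP, ADP or ATPγS for 2.5 h at 4°C. Western blot.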

Another series concerns the target recombinant GST-UAP56 (Homo sapiens, UniProt Q13838). In words: Microscale thermophoresis binding to UAP56. The following applies: read-out: KD (microscale thermophoresis); FITC-labelled GST-UAP56, 37°C. A digest of the protocol:
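GST-UAP56 FITC-labelled, desalted into 20 mM HEPES pH 7.4 with 2 mM MgCl2, used at 100–500 nM. Titrated with test compound in a 1:1 serial dilution from 4.5 mM, final DMSO 20% (v/v). LED power 10–60%, 37°C. KD fitted in thermophoresis mode. Biological replicates.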
(In general: Microscale thermophoresis detects binding through changes in fluorescence in a small temperature gradient.)

For series [5], the target named is ADP-bound purified recombinant UAP56 (Homo sapiens, UniProt Q13838). In words: ADP displacement assay. Format: binding. Put shortly:
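Pre-formed ADP-bound enzyme: 5 μM GST-UAP56 (E. coli BL-21) run with 5 μM ATP for 30 min under ATPase-assay buffer conditions. Leftover ATP depleted with ADP-Glo reagent, then test compound added at rising concentrations and incubated 37°C for 30 min. Freed ADP converted to ATP and read by luminescence. n = 3 biological replicates.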

The next series deals with HEK-293T cells. In words: MTS cell viability assay, HEK-293T. The format is cell-based, human. Put shortly: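 MTS assay: HEK-293T plated at 0.5×10^6 cells/ml 24 h ahead, then given test compound in DMSO (0.1% of volume, also added to controls). Readings normalised to DMSO wells, n = 5. CC50 from four-parameter variable-slope non-linear regression.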
The subject of series [6] is TREx BCBL1-Rta cells. The experiment in a line: MTS cell viability assay, TREx BCBL1-Rta. As to conditions: TREx BCBL1-Rta, MTS, mean ± s.e.m. The format is cell-based, human. A digest of the protocol: as §1
For a further series, the system named is KSHV. The experiment in a line: Infectious KSHV virion production. Format: cell-based. As to conditions: 2.5 μM, supernatant 72 h after induction. Put shortly:
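0.8×10^6 TREx BCBL1-Rta cells reactivated with 2 μg/ml doxycycline and treated with test compound or DMSO. Supernatants filtered at 72 h and used 1:1 on 1×10^6 HEK-293T. At 24 h post-infection, TRIzol RNA assayed by qRT-PCR for viral mRNA, normalised to GAPDH, shown as fold change against DMSO.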

The target of another series is hTREX-UAP56 interaction (Homo sapiens, UniProt Q13838). In words: Co-immunoprecipitation of endogenous hTREX with UAP56. Format: cell-based. The following applies: up to 0.5 mM added to the lysate.
Sequence of hTREX-UAP56 interaction (Q13838 2-428): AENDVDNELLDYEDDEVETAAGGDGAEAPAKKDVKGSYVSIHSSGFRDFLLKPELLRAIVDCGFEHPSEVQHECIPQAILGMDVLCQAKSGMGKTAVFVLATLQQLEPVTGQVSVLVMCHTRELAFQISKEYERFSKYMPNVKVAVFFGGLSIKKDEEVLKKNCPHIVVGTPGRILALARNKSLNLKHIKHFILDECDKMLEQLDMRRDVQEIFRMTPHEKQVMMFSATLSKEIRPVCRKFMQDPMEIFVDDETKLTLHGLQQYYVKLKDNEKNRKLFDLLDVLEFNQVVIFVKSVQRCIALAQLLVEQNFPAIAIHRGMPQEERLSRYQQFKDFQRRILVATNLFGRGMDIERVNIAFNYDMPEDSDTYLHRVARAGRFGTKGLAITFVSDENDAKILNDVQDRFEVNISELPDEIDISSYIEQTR
Sequence of hTREX-UAP56 interaction (P82979 2-210, further chain): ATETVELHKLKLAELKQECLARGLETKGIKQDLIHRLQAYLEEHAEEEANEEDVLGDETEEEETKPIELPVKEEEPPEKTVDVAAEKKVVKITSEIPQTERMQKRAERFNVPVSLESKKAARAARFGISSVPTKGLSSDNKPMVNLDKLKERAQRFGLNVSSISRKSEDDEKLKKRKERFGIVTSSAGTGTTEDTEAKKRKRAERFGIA
Series [7] relates to ORF57-mediated ORF47 mRNA stabilization and export in HEK-293T cells. In words: Viral mRNA export assay. The format is cell-based, KSHV. As to conditions: 2.5 μM, 18 h. Put shortly: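 HEK-293T co-transfected with GFP or ORF57-GFP plus an intronless ORF47 reporter, then exposed to DMSO or test compound for 18 h. RNA taken from whole-cell and cytoplasmic fractions. ORF47 measured by qRT-PCR, normalised to GAPDH, ΔΔCT. n = 3, unpaired t test.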

For series [8], the system named is ORF57-mediated nuclear retention of cellular bulk mRNA in HEK-293T cells. The experiment in a line: Fluorescence in situ hybridization of poly. Format: cell-based, human. The following applies: ORF57-GFP expressing HEK-293T, 24 h treatment. Put shortly: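 HEK-293T transfected with GFP or ORF57-GFP for 6 h, then DMSO or test compound for 24 h. Poly(A) RNA detected with 5′ Alexa Fluor 546-labelled oligo dT(70) probe, nuclei stained with DAPI, confocal imaging. Cells showing nuclear mRNA retention counted. 4 independent experiments.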

Series [9] concerns TREx BCBL1-Rta cells. In words: Apoptosis assay. The format is cell-based, human. As to conditions: 72 h, CCT018159 at 2.5 μM. Put shortly:
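TREx BCBL1-Rta cells exposed to DMSO or test compound for 72 h, washed, then incubated in HEPES buffer with Annexin-V-fluorescein plus propidium iodide to mark apoptotic and necrotic cells. Analysis by flow cytometry. Biological replicates.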

The test system of series [10] is KSHV latent nuclear antigen (LANA). The experiment in a line: LANA immunoblotting. Format: cell-based. The following applies: immunoblot, range of concentrations. Background: A western blot detects proteins with antibodies after separation by electrophoresis.
Series [11] concerns HSV-1. The experiment in a line: Infectious HSV-1 virion production. Format: cell-based.
Series [12] has as its system HSV-1. In words: HSV-1 plaque assay after primary infection. The format is cell-based. The following applies: increasing concentrations, HFF cells. Put shortly:
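HFF (2×10^5) infected with HSV-1 at MOI 0.001 for 1 h and washed twice in PBS. Cells then overlaid with plaque agar (growth medium 1:1 with 2% agarose, 37°C) holding test compound or DMSO (0.1% final). Agarose lifted at 96 h, cells fixed 10 min in 4% paraformaldehyde, stained with 0.5% crystal violet, plaques counted by eye. Lysis also imaged directly.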

The next series relates to HCMV. In words: Infectious HCMV virion production. Format: cell-based.
A further series addresses HSP90. As to conditions: read-out: Ki (HSP90); reported value; cited from earlier work.
Where [13] appears, read: reactivated TREx BCBL1-Rta, 72 h, qPCR, mean ± s.e.m.

Sequence of ORF57-UAP56 interaction (P82979 2-210): as the sequence (P82979 2-210, further chain) above
Sequence of ORF57-UAP56 interaction (Q13838 2-428): as the sequence (Q13838 2-428) above
Sequence of ADP-bound purified recombinant UAP56 (Q13838 whole entry): as the sequence (Q13838 whole entry) above
Sequence of recombinant GST-UAP56 (Q13838 whole entry): as above

In the case of `CCc1cc(-c2n[nH]c(C(=O)O)c2-c2ccc(OC)cc2)c(O)cc1O` [Cmpd. 4, 3-(5-Ethyl-2,4-dihydroxyphenyl)-4-(4-methoxyphenyl)-1H-pyrazole-5-carboxylic acid], the IC50 (commonly the concentration that inhibits the measured activity by half) in series [1] is > 1000 µM. In addition, in series [2], the CC50 – broadly, the concentration at which the toxic effect on the cells reaches its halfway point – at 24 h was ~820 µM and the cytotoxic concentration (CC50) at 72 h is > 1000 µM. Further, the 50% effective concentration (EC50) (commonly the concentration that produces a half-maximal response) in [3] (Human gammaherpesvirus 8, 24 h) was > 1000 µM. In series [4] (Human gammaherpesvirus 8, 72 h), the EC50 was found to be 138 ± 45.2 µM.
For the compound `Nc1ncnc2c1ncn2[C@@H]1O[C@H](CO[P@](=O)(O)O[P@](=O)(O)O[P@@](=O)(O)S)[C@@H](O)[C@H]1O` [ATPγS, Adenosine 5′-O-(3-thio)triphosphate], the “effect of nucleotide on ORF57-UAP56/hTREX interaction” value on ORF57-UAP56 interaction is reported as “significantly inhibited”.
`CCc1cc(-c2n[nH]c(C)c2-c2ccc(OC)cc2)c(O)cc1O` [Cmpd. 3, 4-Ethyl-6-(4-(4-methoxyphenyl)-3-methyl-1H-pyrazol-5-yl)benzene-1,3-diol]: in [1], the IC50 was found to be 88.7 ± 7.9 µM. In series [2], this compound came in with a CC50 at 24 h of 27.9 ± 2.7 µM and a 50% cytotoxic concentration (CC50) at 72 h of 14.7 ± 0.5 µM. The EC50 in series [3] (Human gammaherpesvirus 8, 24 h) is 2.4 ± 0.4 µM. For the same compound, the concentration giving a half-maximal response (EC50) in [4] (Human gammaherpesvirus 8, 72 h) stood at 2.7 ± 0.2 µM.
As to `Nc1ncnc2c1ncn2[C@@H]1O[C@H](COP(=O)(O)OP(=O)(O)OP(=O)(O)O)[C@@H](O)[C@H]1O` [ATP], the Kd – broadly, the equilibrium constant for the complex coming apart – at recombinant GST-UAP56 came to 30.1 ± 4.5 µM. Further, the “effect of nucleotide on ORF57-UAP56/hTREX interaction” value at ORF57-UAP56 interaction was “enhanced”.
Consider `CCc1cc(-c2n[nH]c(C)c2-c2ccc3c(c2)OCCO3)c(O)cc1O` [CCT018159], for which, in [1] (at 100 μM (compound screening)), the “reduction of UAP56 activity” value is recorded as > 70%. Moreover, the dissociation constant Kd at recombinant GST-UAP56 is 76 ± 3.8 µM. Further, in [5] (ADP-bound UAP56, increasing concentrations), the “mode of inhibition (ADP displacement)” value was “ATP/ADP-competitive inhibitor”. The IC50 in [5] (read-out: IC50 (ADP displacement)) is ~60 µM. In addition, in the series with HEK-293T cells, the non-cytotoxic concentrations was < 15 µM. The CC50 in the series with TREx BCBL1-Rta cells [6] (read-out: CC50 24 h (μM) (Cell viability), 24 h) stood at 21.1 ± 1.6 µM; in the series with TREx BCBL1-Rta cells [6] (read-out: CC50 72 h (μM) (Cell viability), 72 h), 16.6 ± 1.1 µM. Further, in [3] (at 2.5 μM), the mCP expression entry is recorded as “marked reduction”. In addition, the “concentrations at which mCP inhibition occurred” value in series [3] (immunoblot) fell in the range of 1 to 2.5 µM. For the same compound, the concentration for a half-maximal effect (EC50) in series [3] (reactivated TREx BCBL1-Rta, 24 h, mean ± s.e.m.) came to 0.6 ± 0.1 µM; in series [4] (setting [13]) it was 1.1 ± 0.1 µM. The “potency of antiviral effect relative to IC50 on purified UAP56” value in series [4] (discussion) stood at 30 fold. In addition, in series [4] (discussion, assay not specified), the “concentration of antiviral effect” value is recorded as “around 2 μM”. Further, the “reduction of viral mRNA in re-infected cells versus controls” value in the series on KSHV stood at 80%. Also, the “effect on hTREX-UAP56 interaction” value on hTREX-UAP56 interaction is “did not inhibit”. Further, the “effect on ORF57-mediated ORF47 mRNA stabilization and export” value in series [7] is on record as “abolished”. In addition, the “effect on ORF57-mediated nuclear retention of poly(A) RNA” value in series [8] is listed as “nuclear retention was lost”. The apoptosis result with TREx BCBL1-Rta cells [9] is reported as “no increase in apoptosis”. Also, the LANA degradation entry in series [10] is given as “no LANA degradation”. In addition, the “reduction in infected cells (HSV-1 re-infection)” value in the series with HSV-1 [11] (2.5 μM) is reported as 50%; with HSV-1 [11] (5 μM), 95%. The “cell lysis, plaque size and plaque number” value in the series with HSV-1 [12] is reported as “dramatically decreased”. In addition, the “reduction of HCMV virion production” value in the series with HCMV (1 μM) was 50%; with HCMV (2.5 μM), “over 99%”. Besides, on HSP90, the inhibition constant (Ki) (usually the dissociation constant of the complex between target and ligand, obtained from inhibition or displacement) was 1.8 ± 0.3 µM.
`CO[C@H]1/C=C\C=C(/C)C(=O)NC2=CC(=O)C(NCCN(C)C)=C(C[C@@H](C)C[C@H](OC)[C@H](O)[C@@H](C)/C=C(\C)[C@@H]1OC(N)=O)C2=O` [Compound 17-DMAG]: in series [1] (Supplementary Fig. 2a), the “UAP56 ATPase inhibition” value is recorded as “no UAP56 ATPase inhibition”. Moreover, the half-maximal effective concentration (EC50) in [4] (setting [13]) was found to be 0.04 ± 0.01 µM. The “effect on ORF57-mediated nuclear retention of poly(A) RNA” value in series [8] is reported as “failed to relieve”. In the series with TREx BCBL1-Rta cells [9], the apoptosis entry is “increased levels of apoptosis and necrosis”. Besides, the LANA degradation entry in series [10] is listed as “enhanced”.
Regarding `Nc1ncnc2c1ncn2[C@@H]1O[C@H](COP(=O)(O)OP(=O)(O)O)[C@@H](O)[C@H]1O` [ADP], the “effect of nucleotide on ORF57-UAP56/hTREX interaction” value on ORF57-UAP56 interaction is on record as “disrupted”.
